Measurements taken from ChEMBL document CHEMBL1221285, “Inhibition of interleukin-1beta converting enzyme (ICE or caspase 1) by aspartyl acyloxyalkyl ketones and aspartyl amidooxyalkyl ketones” (Bioorg Med Chem Lett, 2010).

These compounds were tested against T1, Caspase-1 (Homo sapiens) (UniProt P29466) (assay: Inhibition of ICE in human PBMC).
T1 sequence (whole entry): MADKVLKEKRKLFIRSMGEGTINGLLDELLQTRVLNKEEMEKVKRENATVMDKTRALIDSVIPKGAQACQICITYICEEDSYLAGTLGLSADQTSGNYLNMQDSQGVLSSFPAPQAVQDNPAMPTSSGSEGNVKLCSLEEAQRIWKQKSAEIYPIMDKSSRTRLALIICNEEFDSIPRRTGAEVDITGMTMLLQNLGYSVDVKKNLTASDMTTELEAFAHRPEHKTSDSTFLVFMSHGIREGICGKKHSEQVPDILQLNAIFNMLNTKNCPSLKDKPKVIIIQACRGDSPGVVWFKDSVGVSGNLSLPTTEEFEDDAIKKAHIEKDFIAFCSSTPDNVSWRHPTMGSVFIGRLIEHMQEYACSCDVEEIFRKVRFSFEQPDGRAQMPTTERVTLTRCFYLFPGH
Method in brief: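 Human PBMC isolated from heparinized blood over Ficoll, washed three times in PBS, then held in RPMI 1640 with glutamine, penicillin, streptomycin and 2% human AB serum at 10^6 cells per well. Cells were stimulated overnight with LPS 10 ng/mL with or without inhibitor. Mature IL-1b in the medium was measured by ELISA. IC50 is the concentration reducing IL-1b by 50%.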
In the case of `CC(C)[C@H](NC(=O)OCc1ccccc1)C(=O)N[C@@H](C)C(=O)N[C@@H](CC(=O)O)C(=O)COC(=O)CC(c1ccccc1)c1ccccc1`, the IC50 is reported as 4300 nM. `CC(C)[C@H](NC(=O)OCc1ccccc1)C(=O)N[C@@H](C)C(=O)N[C@@H](CC(=O)O)C(=O)COC(=O)Cc1cccc2ccccc12` was tested, and the IC50 was 600 nM. `COC(=O)C[C@H]1CCC[C@H]2CC(=O)N(OCC(=O)[C@H](CC(=O)O)NC(=O)[C@H](C)NC(=O)[C@@H](NC(=O)OCc3ccccc3)C(C)C)[C@@H]12` was tested, and the IC50 was 4800 nM. Work on `CC(C)[C@H](NC(=O)OCc1ccccc1)C(=O)N[C@@H](C)C(=O)N[C@@H](CC(=O)O)C(=O)CCCCCc1ccccc1` yielded an IC50 of 4900 nM. `CC(C)[C@H](NC(=O)OCc1ccccc1)C(=O)N[C@@H](C)C(=O)N[C@@H](CC(=O)O)C(=O)COC(=O)C(Cc1ccccc1)Cc1ccccc1` was tested, and the IC50 was 1400 nM. Compound `CC(C)[C@H](NC(=O)OCc1ccccc1)C(=O)N[C@@H](C)C(=O)N[C@@H](CC(=O)O)C(=O)CON1C(=O)Cc2ccccc21` has an IC50 of 3000 nM. For `CC(=O)N[C@@H](Cc1ccc(O)cc1)C(=O)N[C@H](C(=O)N[C@@H](C)C(=O)N[C@@H](CC(=O)O)C(=O)CCCCCc1ccccc1)C(C)C`, the IC50 was 900 nM. Compound `CC(C)[C@H](NC(=O)OCc1ccccc1)C(=O)N[C@@H](C)C(=O)N[C@@H](CC(=O)O)C(=O)CON1C(=O)C[C@@H]2CCCC[C@@H]21` has an IC50 of 2400 nM.

What follows are compounds tested against T2, Caspase-1 (Homo sapiens, UniProt P29466) (assay: Inhibition of ICE).
T2 sequence (P29466 whole entry): T1 sequence (whole entry)
Method in brief: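 Recombinant ICE; inhibition followed by fluorescence. Ki reported as the geometric mean of two or more experiments.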
Compound `O=C(O)C[C@H](NC(=O)OCc1ccccc1)C(=O)COC(=O)Cc1coc2ccccc12` has a Ki of 800 nM. Compound `O=C(O)C[C@H](NC(=O)OCc1ccccc1)C(=O)CON1C(=O)C[C@@H]2CCCC[C@H]21` has a Ki of 17500 nM. `Cc1cccc2c(CC(=O)OCC(=O)[C@H](CC(=O)O)NC(=O)OCc3ccccc3)cccc12` showed a Ki of 2000 nM. For `CC(C)[C@H](NC(=O)OCc1ccccc1)C(=O)N[C@@H](C)C(=O)N[C@@H](CC(=O)O)C(=O)COC(=O)CC(c1ccccc1)c1ccccc1`, the IC50 was 5 nM and the Ki was 1 nM. Compound `O=C(O)C[C@H](NC(=O)OCc1ccccc1)C(=O)COC(=O)Cc1ccc2ccccc2c1` has a Ki of 1300 nM. `O=C(O)C[C@H](NC(=O)OCc1ccccc1)C(=O)COC(=O)CCc1ccccc1` was tested, and the Ki was 4500 nM. `CC(C)[C@H](NC(=O)OCc1ccccc1)C(=O)N[C@@H](C)C(=O)N[C@@H](CC(=O)O)C(=O)COC(=O)Cc1cccc2ccccc12` was tested, and the IC50 was 2 nM and the Ki was 3 nM. With `O=C(O)C[C@H](NC(=O)OCc1ccccc1)C(=O)COC(=O)Cc1cccc2scnc12` the Ki was 2600 nM. `O=C(O)C[C@H](NC(=O)OCc1ccccc1)C(=O)CONC(=O)Cc1cccc2ccccc12` was tested, and the Ki was 84000 nM. `O=C(O)C[C@H](NC(=O)OCc1ccccc1)C(=O)COCCCCCc1ccccc1` gave a Ki of 119000 nM. Work on `O=C(O)C[C@H](NC(=O)OCc1ccccc1)C(=O)COC(=O)CNc1ccccc1` yielded a Ki of 5600 nM. With `O=C(O)C[C@H](NC(=O)OCc1ccccc1)C(=O)COC(=O)CCCc1ccccc1` the Ki was 16000 nM. `O=C(O)C[C@H](NC(=O)OCc1ccccc1)C(=O)CONC(=O)c1ccccc1` gave a Ki of 21000 nM. `O=C(O)C[C@H](NC(=O)OCc1ccccc1)C(=O)CONC(=O)CCc1cccc2ccccc12` showed a Ki of 298000 nM. In the case of `O=C(O)C[C@H](NC(=O)OCc1ccccc1)C(=O)COC(=O)CSc1ccccc1`, the Ki is reported as 1100 nM. Work on `O=C(O)C[C@H](NC(=O)OCc1ccccc1)C(=O)COC(=O)CC(c1ccccc1)c1ccccn1` (stereo partly specified) yielded a Ki of 1100 nM. For `O=C(O)C[C@H](NC(=O)OCc1ccccc1)C(=O)COC(=O)Cc1csc2ccccc12`, the Ki was 1200 nM. Work on `COC(=O)C[C@H]1CCC[C@H]2CC(=O)N(OCC(=O)[C@H](CC(=O)O)NC(=O)[C@H](C)NC(=O)[C@@H](NC(=O)OCc3ccccc3)C(C)C)[C@@H]12` yielded an IC50 of 26 nM and a Ki of 7 nM. `O=C(O)C[C@H](NC(=O)OCc1ccccc1)C(=O)COC(=O)CCc1ccc2ccccc2c1` showed a Ki of 6000 nM. With `COC(=O)C[C@H]1CCC[C@H]2CC(=O)N(OCC(=O)[C@H](CC(=O)O)NC(=O)OCc3ccccc3)[C@@H]12` the Ki was 15000 nM. `O=C(O)C[C@H](NC(=O)OCc1ccccc1)C(=O)COC(=O)COc1cccc2ccccc12` showed a Ki of 1000 nM. For `O=C(O)C[C@H](NC(=O)OCc1ccccc1)C(=O)CONC(=O)CCc1ccccc1`, the Ki was 27500 nM. In the case of `Cc1cccc2cccc(CC(=O)OCC(=O)[C@H](CC(=O)O)NC(=O)OCc3ccccc3)c12`, the Ki is reported as 8500 nM. `CC(C(=O)OCC(=O)[C@H](CC(=O)O)NC(=O)OCc1ccccc1)c1cccc2ccccc12` (stereo partly specified) showed a Ki of 1000 nM. With `O=C(O)C[C@H](NC(=O)OCc1ccccc1)C(=O)CON1C(=O)Cc2ccccc21` the Ki was 6770 nM. `CC(C)[C@H](NC(=O)OCc1ccccc1)C(=O)N[C@@H](C)C(=O)N[C@@H](CC(=O)O)C(=O)CCCCCc1ccccc1` gave an IC50 of 976 nM and a Ki of 134 nM. For `O=C(O)C[C@H](NC(=O)OCc1ccccc1)C(=O)CON1C(=O)C2C3C=CC(O3)C2C1=O` (stereo partly specified), the Ki was 1500 nM. `Cc1ccc2ccccc2c1CC(=O)OCC(=O)[C@H](CC(=O)O)NC(=O)OCc1ccccc1` gave a Ki of 4400 nM. Compound `O=C(O)C[C@H](NC(=O)OCc1ccccc1)C(=O)CON1Cc2ccccc2C1=O` has a Ki of 14000 nM. For `O=C(O)C[C@H](NC(=O)OCc1ccccc1)C(=O)COC(=O)COc1ccccc1`, the Ki was 1700 nM. Work on `O=C(O)C[C@H](NC(=O)OCc1ccccc1)C(=O)COC(=O)Cc1ccccc1` yielded a Ki of 8300 nM. `CC(C)[C@H](NC(=O)OCc1ccccc1)C(=O)N[C@@H](C)C(=O)N[C@@H](CC(=O)O)C(=O)COC(=O)C(Cc1ccccc1)Cc1ccccc1` showed an IC50 of 3 nM and a Ki of 2 nM. With `O=C(O)C[C@H](NC(=O)OCc1ccccc1)C(=O)CONC(=O)Cc1ccccc1` the Ki was 66500 nM. `CC(C)[C@H](NC(=O)OCc1ccccc1)C(=O)N[C@@H](C)C(=O)N[C@@H](CC(=O)O)C(=O)CON1C(=O)Cc2ccccc21` showed an IC50 of 3 nM and a Ki of 2 nM. For `Cc1ccc(CC(=O)OCC(=O)[C@H](CC(=O)O)NC(=O)OCc2ccccc2)c2ccccc12`, the Ki was 1300 nM. Compound `CC(=O)N[C@@H](Cc1ccc(O)cc1)C(=O)N[C@H](C(=O)N[C@@H](C)C(=O)N[C@@H](CC(=O)O)C(=O)CCCCCc1ccccc1)C(C)C` has an IC50 of 78 nM. With `CC(C)[C@H](NC(=O)OCc1ccccc1)C(=O)N[C@@H](C)C(=O)N[C@@H](CC(=O)O)C(=O)CON1C(=O)C[C@@H]2CCCC[C@@H]21` the IC50 was 3 nM and the Ki was 1 nM. With `O=C(O)C[C@H](NC(=O)OCc1ccccc1)C(=O)CON1C(=O)C[C@@H]2CCCC[C@@H]21` the Ki was 9200 nM. For `O=C(O)C[C@H](NC(=O)OCc1ccccc1)C(=O)COC(=O)Cc1c[nH]c2ccccc12`, the Ki was 600 nM. `O=C(O)C[C@H](NC(=O)OCc1ccccc1)C(=O)COC(=O)CC(c1ccccc1)c1ccccc1` gave a Ki of 800 nM. `O=C(O)C[C@H](NC(=O)OCc1ccccc1)C(=O)COC(=O)Cc1cccc2ccccc12` gave a Ki of 500 nM.
